The text below walks through data of ChEMBL document CHEMBL3259763, “Synthesis and antifilarial activity of chalcone-thiazole derivatives against a human lymphatic filarial parasite, Brugia malayi” (Eur J Med Chem, 2014).

Data set [1] has as its system Brugia malayi. The experiment in a line: Antifilarial activity against Brugia malayi microflilariae worm assessed as inhibition of parasite motility after 48 hrs by microscopic analysis. It counts as functional, organism-based. In short, it runs like this:
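B. malayi microfilariae were washed in HBSS (pH 7.2) and plated at 40-50 mf/100 µL/well, in triplicate, in HBSS with penicillin/streptomycin. Two-fold dilutions from 0.38-40 µM were given in DMSO (final <0.1%), with DMSO controls, for 48 h at 37 °C, 5% CO2. Motility was scored microscopically, and IC50 was found by linear interpolation over control.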

Data set [2] is described as follows: Cytotoxicity against African green monkey Vero C1008 cells assessed as cell death by three-fold serial dilution method. The note with it: chlorocebus sabaeus. It counts as cell-based. A digest of the protocol:
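Vero C1008 cells exposed to three-fold serial dilutions of test agents, starting above 20 x LC100; CC50 obtained by linear interpolation between the concentrations bracketing 50% inhibition.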

Data set [3] deals with Brugia malayi. The experiment in a line: Antifilarial activity against Brugia malayi adult worm assessed as inhibition of parasite motility after 48 hrs by microscopic analysis. It counts as functional, organism-based. A digest of the protocol:
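Freshly isolated adult female B. malayi were washed in HBSS (pH 7.2) and incubated one worm/ml/well, in triplicate, in HBSS with penicillin/streptomycin. Two-fold dilutions from 0.38-40 µM were given in DMSO (final <0.1%), with DMSO controls. After 48 h, motility was scored 0-4 under a microscope. IC50 was found by linear interpolation of percent inhibition versus DMSO.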

The test system of data set [4] is Brugia malayi. The experiment in a line: Antifilarial activity against Brugia malayi adult worm infected in jird assessed as microfilaricidal activity at 100 mg/kg, sc administered for 5 days starting from day 7/8 post-worm transplantation measured on day 7 post-initiation of drug treatment. It counts as functional, organism-based. More on the design: dose 100 mg/kg. A digest of the protocol: (§1)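 Mf in peritoneal cavity of transplanted jirds were examined on day 7/8 p.i.t. after 5 days of s.c. dosing started on day 7/8; change was expressed as % of the pretreatment mf count.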

Another data set relates to Mastomys coucha. The experiment in a line: Toxicity in Mastomys coucha infected with third stage infective larvae (L3) form of Brugia malayi assessed as normal behaviour at 100 mg/kg, sc administered for 5 days measured on day 91 post-initiation of drug treatment. It counts as organism-based. More on the design: dose 100 mg/kg, route subcutaneous. The note with it: in vivo, 120 h.

The test system of data set [5] is Brugia malayi. The data set is described as follows: Antifilarial activity against Brugia malayi adult worm infected in jird assessed as embryostatic effect at 100 mg/kg, sc administered for 5 days starting from day 7/8 post-worm transplantation (reference value: 9.80 +/- 5.63%). As to conditions: route subcutaneous. It counts as functional.
Data set [6] is described as follows: (§2) Selectivity index, ratio of CC50 for African green monkey Vero C1008 cells to IC50 for Brugia malayi microflilariae worm. It counts as functional. In short, it runs like this:
(§3)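 SI computed as CC50 (Vero C1008) divided by IC50 against adult worms or mf; IC50 values from 48 h exposure of parasites to two-fold dilutions at 37 °C, with % inhibition vs DMSO-treated worms and linear interpolation.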

The test system of data set [7] is Brugia malayi. The experiment in a line: Antifilarial activity against Brugia malayi adult worm infected in jird assessed as macrofilaricidal efficacy by measuring reduction in adult worm recovery at 100 mg/kg, sc administered for 5 days starting from day 7/8 post-worm transplantation measured on day 60 post-initiation of drug treatment. It counts as functional. The note with it: route subcutaneous. A digest of the protocol:
(§4)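 Jirds carrying intraperitoneally transplanted B. malayi (sub-periodic) adults were dosed s.c. for 5 days starting day 7/8 after transplantation; test agents were suspended fresh daily in 0.1% Tween-80, DEC in water, ivermectin in 0.1% Tween-80. Killed day 60 p.i.t.; worms recovered from peritoneal washings were counted, and % reduction was calculated vs vehicle controls (4-8 animals).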

The subject of a further data set is Meriones unguiculatus. The data set is described as follows: Toxicity in jird infected with Brugia malayi adult worm assessed as normal behaviour at 100 mg/kg, sc administered for 5 days starting from day 7/8 post-worm transplantation measured on day 60 post-initiation of drug treatment. It counts as organism-based. More on the design: dose 100 mg/kg, route subcutaneous. The note with it: gerbil, in vivo, 120 h.

For data set [8], the system named is Brugia malayi. The experiment in a line: Antifilarial activity against third stage infective larvae (L3) form of Brugia malayi infected in Mastomys coucha assessed as reduction in adult worm recovery at 100 mg/kg, sc administered for 5 days measured on day 91 post-initiation of drug treatment. It counts as functional. As to conditions: route subcutaneous. In short, it runs like this:
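M. coucha carrying 5-7 month old L3-induced sub-periodic B. malayi infections received 5 days of s.c. dosing (vehicle 0.1% Tween-80; DEC in water). Killed day 91 p.i.t.; adults were recovered from teased heart, lung and testes, and % reduction in recovery was calculated vs vehicle controls.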

A short description of data set [9]: (§5) Selectivity index, ratio of CC50 for African green monkey Vero C1008 cells to IC50 for Brugia malayi adult worm. It counts as functional. In short, it runs like this:
as §3

Data set [10] deals with Brugia malayi. The experiment in a line: Antifilarial activity against third stage infective larvae (L3) form of Brugia malayi infected in Mastomys coucha assessed as female sterilizing efficacy at 100 mg/kg, sc administered for 5 days measured on day 91 post-initiation of drug treatment (reference value: 23%). It counts as functional. As to conditions: route subcutaneous.

Data set [11] relates to Brugia malayi. The experiment in a line: Antifilarial activity against Brugia malayi adult worm assessed as inhibition of parasite viability after 48 hrs by MTT assay. It counts as functional. In short, it runs like this:
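Adult female B. malayi washed in HBSS pH 7.2, one worm/mL/well in triplicate, exposed 48 h at 37 °C in 5% CO2 to two-fold dilutions (0.38-40 µM; DEC 15.63-1000 µM) in HBSS with penicillin/streptomycin, DMSO <0.1% final; after motility scoring the same worms taken for MTT reduction; % inhibition vs DMSO control, IC50 by linear interpolation.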

For data set [12], the system named is Vero C1008. The description is as §2. It counts as functional. A digest of the protocol:
as §3

Data set [13] deals with Brugia malayi. The experiment in a line: Antifilarial activity against Brugia malayi adult worm infected in jird assessed as microfilaricidal activity at 1 mg/kg, sc administered for 5 days starting from day 7/8 post-worm transplantation measured on day 7 post-initiation of drug treatment. It counts as functional, organism-based. Also noted: dose 1 mg/kg. In short, it runs like this:
as §1

In data set [14] the test system is Brugia malayi. The data set is described as follows: Antifilarial activity against Brugia malayi adult worm infected in jird assessed as reduction in adult worm recovery at 1 mg/kg, sc administered for 5 days starting from day 7/8 post-worm transplantation measured on day 60 post-initiation of drug treatment. More on the design: dose 1 mg/kg. It counts as functional, organism-based. In short, it runs like this:
as §4

Data set [15] deals with Brugia malayi. The experiment in a line: Antifilarial activity against Brugia malayi adult worm infected in jird assessed as embryostatic effect at 1 mg/kg, sc administered for 5 days starting from day 7/8 post-worm transplantation (reference value: 9.80 +/- 5.63%). It counts as functional, organism-based. More on the design: dose 1 mg/kg.
For data set [16], the system named is Vero C1008. The data set is described as §5. It counts as functional. A digest of the protocol: as §3

Active and inactive are the calls of the source. The calls are words filed in the database; no cut-off is given here. Where only a bound is given, the exact number is not on record here.

For IVERMECTIN [listing 1 of 2 here], the IC50 in the data set on Brugia malayi [1] stood at 1.57 µM; with Brugia malayi [3], 3.05 µM. In addition, in data set [2] (vero), the CC50 came to 230 µM.
Regarding `CC(C)c1cc(/C=C/C(=O)c2ccco2)cc(/C=N/c2nccs2)c1O`, the result with Brugia malayi [4] was inactive. Further, the Activity entry in the data set on Mastomys coucha is “Non-toxic”; in the data set on Brugia malayi [5] it was 0%; with Meriones unguiculatus, “Non-toxic”; with Brugia malayi [10], 30%. Moreover, the LC100 with Brugia malayi [1] and in the data set with Brugia malayi [3] was 10 µM in each case. The half-inhibitory concentration (IC50) with Brugia malayi [1] (Brugia malayi, 48 h) stood at 3.5 µM; in the data set with Brugia malayi [3] (Brugia malayi, 48 h) it was 3.2 µM. Also, in data set [2] (Vero C1008 cells), the 50% cytotoxic concentration (CC50) worked out at 60 µM. Moreover, the “Ratio CC50/IC50” value in data set [6] is reported as 17; in data set [9] it was 19. The inhibition in vivo at 100 mg/kg is 18.2% in the data set on Brugia malayi [7] and 40.9% in the data set on Brugia malayi [8]. Also, the inhibition (INH) with Brugia malayi [11] came out at 63%.
In the case of `CC(C)c1cc(/C=C/C(=O)c2cccs2)cc(/C=N/c2nccs2)c1O`, the LC100 in the data set on Brugia malayi [1] and in the data set on Brugia malayi [3] was greater than 40 µM in each case. The inhibition entry with Brugia malayi [11] is “inactive”.
Regarding `COc1ccc(C(=O)/C=C/c2cc(C)c(O)c(/C=N/c3nccs3)c2)cc1`, the LC100 with Brugia malayi [1] and in the data set with Brugia malayi [3] was greater than 40 µM throughout. In addition, in the data set with Brugia malayi [11], the “inhibition (INH)” value stood at 25%.
Take `CC(C)(C)c1cc(/C=C/C(=O)c2ccco2)cc(/C=N/c2nccs2)c1O`: the results for the LC100 in the data set with Brugia malayi [1] and in the data set on Brugia malayi [3] were 20 µM and 40 µM, respectively. In the data set with Brugia malayi [1] (Brugia malayi, 48 h), the 50% inhibitory concentration (IC50) amounted to 7.07 µM. Moreover, in [2] (Vero C1008 cells), the CC50 was found to be 220 µM. Besides, in data set [6], the “Ratio CC50/IC50” value is given as 28.57. Further, the inhibition entry with Brugia malayi [11] was “inactive”.
As to `CCCc1cc(/C=C/C(=O)c2ccc(C)cc2)cc(/C=N/c2nccs2)c1O`, the LC100 in the data set on Brugia malayi [1] and in the data set with Brugia malayi [3] was greater than 40 µM throughout. Also, the inhibition result in the data set on Brugia malayi [11] was “inactive”.
For `CC(C)(C)c1cc(/C=C/C(=O)c2cccs2)cc(/C=N/c2nccs2)c1O`, the Activity entry in the data set on Mastomys coucha is “Non-toxic”; with Brugia malayi [5] it was 100%; in the data set with Meriones unguiculatus, “Non-toxic”; in the data set on Brugia malayi [10], 44%. For the same compound, the LC100 with Brugia malayi [1] amounted to 5 µM; in the data set with Brugia malayi [3], 2.5 µM. For the same compound, the half-inhibitory concentration (IC50) worked out at 1.8 µM in the data set on Brugia malayi [1] (Brugia malayi, 48 h) and 0.9 µM with Brugia malayi [3] (Brugia malayi, 48 h). Also, the CC50 in data set [2] (Vero C1008 cells) is 40 µM. In addition, the “Ratio CC50/IC50” value is listed as 22 in [6] and 44 in [9]. The inhibition in vivo at 100 mg/kg in the data set on Brugia malayi [8] came out at 48.6%. The inhibition (INH) with Brugia malayi [11] came to 49%.
With `Cc1ccc(C(=O)/C=C/c2cc(/C=N/c3nccs3)c(O)c(C(C)C)c2)cc1`, the LC100 with Brugia malayi [1] and in the data set with Brugia malayi [3] was greater than 40 µM throughout.
As for `Cc1ccc(C(=O)/C=C/c2cc(C)c(O)c(/C=N/c3nccs3)c2)cc1`, the LC100 with Brugia malayi [1] and with Brugia malayi [3] was greater than 40 µM in each case. For the same compound, in the data set on Brugia malayi [11], the inhibition result is “inactive”.
Regarding `Cc1cc(/C=C/C(=O)c2ccco2)cc(/C=N/c2nccs2)c1O`, the LC100 in the data set with Brugia malayi [1] and with Brugia malayi [3] was greater than 40 µM in each case. Moreover, in the data set with Brugia malayi [11], the “inhibition (INH)” value was found to be 62%.
Consider `Cc1ccc(C(=O)/C=C/c2cc(/C=N/c3nccs3)c(O)c(C(C)(C)C)c2)cc1`, for which the LC100 is 40 µM in the data set on Brugia malayi [1] and greater than 40 µM in the data set with Brugia malayi [3]. Besides, the inhibition result in the data set on Brugia malayi [11] was “inactive”.
Consider `COc1ccc(C(=O)/C=C/c2cc(/C=N/c3nccs3)c(O)c(C(C)(C)C)c2)cc1`, for which the LC100 in the data set with Brugia malayi [1] was 40 µM; with Brugia malayi [3], greater than 40 µM. For the same compound, the inhibition result in the data set on Brugia malayi [11] is “inactive”.
As for `CCCc1cc(/C=C/C(=O)c2ccc(OC)cc2)cc(/C=N/c2nccs2)c1O`, the LC100 in the data set on Brugia malayi [1] and with Brugia malayi [3] was greater than 40 µM each time. For the same compound, the inhibition result in the data set with Brugia malayi [11] was “inactive”.
As for IVERMECTIN [listing 2 of 2 here], the LC100 with Brugia malayi [1] was found to be 2.5 µM; in the data set on Brugia malayi [3], 5 µM. Further, the Ratio CC50/IC50 in the data set on Vero C1008 [12] was determined as 146; in the data set with Vero C1008 [16], 75.4. In addition, in the data set with Brugia malayi [13], the outcome was inactive. The values for the inhibition with Brugia malayi [14] and in the data set with Brugia malayi [11] (dose or concentration not given here) were 21.1% and 5.8%, respectively. Further, the Activity in the data set on Brugia malayi [15] is 43.2%.
Turning to `Cc1cc(/C=C/C(=O)c2cccs2)cc(/C=N/c2nccs2)c1O`, the LC100 with Brugia malayi [1] and in the data set on Brugia malayi [3] was greater than 40 µM in each case.
`COc1ccc(C(=O)/C=C/c2cc(/C=N/c3nccs3)c(O)c(C(C)C)c2)cc1`: the LC100 in the data set with Brugia malayi [1] and in the data set with Brugia malayi [3] was greater than 40 µM in each case. For the same compound, the “inhibition (INH)” value with Brugia malayi [11] is 61%.
